Experimental data from different studies.
Compare with care: the assays were run in different laboratories. In brackets after ≈: the same amount, converted by molar mass.

Structure (SMILES) | organism | test | system | setting | quantity | result
c1coc(Nc2ncnc3ccc(-c4cncc(N5CCOCC5)n4)cc23)n1 | Trypanosoma brucei | parasite growth, SYBR Green | – | 48 h | GI50 | 25000 nM
CCOC(=O)c1cnc2c([N+](=O)[O-])cc(C(F)(F)F)cc2c1NCCCN1CCOCC1 | Trypanosoma brucei | parasite growth, resazurin | – | 72 h | EC50 | > 10000 nM
CC1(C)S[C@@H]2[C@H](NC(=O)[C@H](N)c3ccccc3)C(=O)N2[C@H]1C(=O)O | Enterococcus faecium | microbial growth | – | clinical isolate | MIC50 | 128 µg/mL
CC1(C)S[C@@H]2[C@H](NC(=O)[C@H](N)c3ccccc3)C(=O)N2[C@H]1C(=O)O | Enterococcus faecium | microbial growth, broth dilution | ATCC19434 | 12 h | MIC | 0.5 µg/mL
Cc1c2c(nn1C)CSCc1cc(n(C)n1)CSc1cc(c3ccccc3c1)OCCCc1c(C(=O)O)n(C)c3c-2c(Cl)ccc13 | Enterococcus faecium | microbial growth, broth dilution | – | clinical isolate | MIC50 | 12.5 µM
CN1CCC(Nc2ncnc3ccc(-c4cccc(N5CCOCC5)c4)cc23)CC1 | Trypanosoma brucei | parasite growth, SYBR Green | – | 48 h | GI50 | 4700 nM
C/C(=N\C(=O)/N=C(\C)c1c(O)c2ccccc2oc1=O)c1c(O)c2ccccc2oc1=O | Penicillium verrucosum | microbial growth, broth dilution | – | 48 h | MIC | 62.5 µg/mL
C[C@@H]1[C@H](O)[C@@H](C)/C=C/C=C/C=C/C=C/C=C/C=C/C=C/[C@H](O[C@@H]2O[C@H](C)[C@@H](O)[C@H](N)[C@@H]2O)C[C@@H]2O[C@](O)(C[C@@H](O)C[C@@H](O)[C@H](O)CC[C@@H](O)C[C@@H](O)CC(=O)O[C@H]1C)C[C@H](O)[C@H]2C(=O)O | Candida albicans | microbial growth, broth dilution | CGMCC2 | 48 h | MIC | < 0.25 µM
C=C[C@]1(C)C[C@@H](OC(=O)CS[C@@H]2C[C@H]3CC[C@@H](C2)N3C)[C@]2(C)[C@H](C)CC[C@]3(CCC(=O)[C@H]32)[C@@H](C)[C@@H]1O | Enterococcus faecium | microbial growth | – | clinical isolate | MIC90 | 128 µg/mL (≈ 247 µM)
CN1CCN(c2cccc(-c3ccc4ncnc(Nc5ccc(Cl)c(Cl)c5)c4c3)c2)CC1 | Trypanosoma brucei | parasite growth, SYBR Green | – | 48 h | GI50 | 290 nM
C/C(=N\c1nc(N)nc(/N=C(\C)c2c(O)c3ccccc3oc2=O)n1)c1c(O)c2ccccc2oc1=O | Penicillium verrucosum | microbial growth, broth dilution | – | 48 h | MIC | 7.81 µg/mL
O=[N+]([O-])c1ccc(Nc2ncnc3ccc(-c4cccc(N5CCOCC5)c4)cc23)cc1C(F)(F)F | Trypanosoma brucei | parasite growth, SYBR Green | – | 48 h | GI50 | 8.4 nM
C/C(=N\CCNCC/N=C(\C)c1c(O)c2ccccc2oc1=O)c1c(O)c2ccccc2oc1=O | Penicillium verrucosum | microbial growth, broth dilution | – | 48 h | MIC | 125 µg/mL
FC(F)(F)c1cc(Nc2ncnc3ccc(-c4cccc(N5CCOCC5)c4)cc23)ccc1Cl | Trypanosoma brucei | parasite growth, SYBR Green | – | 48 h | GI50 | 50 nM
CC(=O)N1CCN(c2ccc(OCC3COC(Cn4ccnc4)(c4ccc(Cl)cc4Cl)O3)cc2)CC1 (stereo not drawn) | Candida albicans | microbial growth, broth dilution | 56452 | 48 h | MIC | 2 µM
O=c1[nH]c(CCl)nc2scc(-c3ccccc3F)c12 | Trypanosoma brucei | parasite growth, ATP luminescence | – | 48 h | EC50 | 800 nM
CCOC(=O)c1cnc2c([N+](=O)[O-])cc(C(F)(F)F)cc2c1NCCc1ccccc1 | Trypanosoma brucei | parasite growth, resazurin | – | 72 h | EC50 | > 10000 nM
O=c1[nH]c(CCl)nc2scc(-c3ccc(F)cc3)c12 | Trypanosoma brucei | parasite growth, ATP luminescence | – | 48 h | EC50 | 1500 nM
c1cc(-c2ccc3ncnc(Nc4ncco4)c3c2)nc(N2CCOCC2)n1 | Trypanosoma brucei | parasite growth, SYBR Green | – | 48 h | GI50 | 230 nM
CC(=O)NC[C@H]1CN(c2ccc(N3CCOCC3)c(F)c2)C(=O)O1 | Enterococcus faecium | microbial growth | – | clinical isolate | MIC90 | 2 µg/mL (≈ 5.93 µM)
c1cc(-c2ccc3ncnc(Nc4ncco4)c3c2)nc(N2CCOCC2)c1 | Trypanosoma brucei | parasite growth, SYBR Green | GAMBIENSE | – | GI50 | 2400 nM
C/C(=N\C1CCCCC1/N=C(\C)c1c(O)c2ccccc2oc1=O)c1c(O)c2ccccc2oc1=O (stereo not drawn) | Penicillium verrucosum | microbial growth, broth dilution | – | 48 h | MIC | 62.5 µg/mL
OC(Cn1cncn1)(Cn1cncn1)c1ccc(F)cc1F | Candida albicans | microbial growth, broth dilution | 58288 | 48 h | MIC | 8 µM
O=c1[nH]c(CCl)nc2scc(-c3cccc(F)c3)c12 | Trypanosoma brucei | parasite growth, ATP luminescence | – | 48 h | EC50 | 1100 nM
Clc1cccc(Nc2ncnc3ccc(-c4cccc(N5CCOCC5)c4)cc23)c1 | Trypanosoma brucei | parasite growth, SYBR Green | – | 48 h | GI50 | 380 nM
C/C(=N\C(=S)/N=C(\C)c1c(O)c2ccccc2oc1=O)c1c(O)c2ccccc2oc1=O | Penicillium verrucosum | microbial growth, broth dilution | – | 48 h | MIC | 1.95 µg/mL
O=c1[nH]c(CCl)nc2scc(-c3ccc(C(F)(F)F)cc3)c12 | Trypanosoma brucei | parasite growth, ATP luminescence | – | 48 h | EC50 | 2500 nM
